One may read the Tmax as the time from dosing to the highest level. One may read the half-life as how long it takes for the measured level to halve. One may read the bioavailability as dose-corrected exposure relative to a reference, in per cent. Lower therefore signals little systemic uptake. One may read the Cmax as the maximum level reached in the sampled fluid or tissue. Broadly, the AUC(0-inf) is total exposure, with the tail of the curve extrapolated. Read a low AUC(0-inf) as low exposure. For orientation: pIC50 means −log10 of the IC50, conventionally taken in molar units. Higher therefore signals a low IC50.

These results are taken from ChEMBL document CHEMBL1129982, “Structure-activity relationships in a series of orally active gamma-hydroxy butenolide endothelin antagonists” (J Med Chem, 1997).

SMILES strings stand for the structures. pIC50: −log10 of the molar value. Some results are limits rather than exact numbers.

Data set [1] is described as follows: Time to reach maximum observed concentration in oral (5 mg/kg) fasted dogs. The settings on record: dog, in vivo. It counts as ADME, organism-based, Canis lupus familiaris. The gist of the method:
(§1)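 Three-way crossover in four male beagles: single 2.5 mg/kg iv dose (fed) or 5 mg/kg oral capsule, fed or fasted. Serial heparinized plasma taken up to 24 h. Drug isolated by reverse-phase SPE, quantified by C18 HPLC with fluorescence (ex 312, em 430 nm), LOQ 10 ng/mL. Noncompartmental analysis. […] AUC by trapezoidal rule extrapolated to infinity. F from dose-normalized po/iv AUC ratio.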

Data set [2] in a line: Mean of apparent terminal phase elimination half-life in oral (5 mg/kg) fed dogs. It counts as ADME, organism-based, Canis lupus familiaris. The following applies: dog, in vivo. The gist of the method:
as §1

Data set [3] can be described thus: Absolute oral bioavailability in oral (5 mg/kg) fasted dogs. It counts as ADME, organism-based, Canis lupus familiaris. The following applies: dog, in vivo. In a few lines: as §1
The nature of data set [4]: Absolute oral bioavailability in oral (5 mg/kg) fed dogs. It counts as ADME, organism-based, Canis lupus familiaris. The settings on record: dog, in vivo. The gist of the method: as §1
Data set [5] in a line: Maximum observed concentration in oral (5 mg/kg) fasted dogs. In kind it is ADME, organism-based, Canis lupus familiaris. The arrangement: dose 5 mg/kg, route oral. The settings on record: dog, in vivo. The gist of the method:
as §1

A short description of data set [6]: Area under the concentration-time curve from time zero to infinity in oral (5 mg/kg) fasted dogs. The following applies: dog, in vivo. In kind it is ADME, organism-based, Canis lupus familiaris. In a few lines: as §1
The nature of data set [7]: Mean of apparent terminal phase elimination half-life in oral (5 mg/kg) fasted dogs. It counts as ADME, organism-based, Canis lupus familiaris. The following applies: dog, in vivo. In a few lines:
as §1

The nature of data set [8]: Area under the concentration-time curve from time zero to infinity after intravenous administration of 2.5 mg/kg in dogs. In kind it is ADME, organism-based, Canis lupus familiaris. The arrangement: dose 2.5 mg/kg, route intravenous. The settings on record: dog, in vivo. In a few lines:
(§2)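 Four male beagle dogs, fed, single 2.5 mg/kg iv dose within a three-way crossover. Serial heparinized plasma sampled to 24 h. Drug recovered by reverse-phase solid-phase extraction and measured by HPLC with fluorescence detection (ex 312, em 430 nm); LOQ 10 ng/mL.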

Data set [9] can be described thus: Time to reach maximum observed concentration in oral (5 mg/kg) fed dogs. In kind it is ADME, organism-based, Canis lupus familiaris. The following applies: dog, in vivo. The gist of the method: as §1
The nature of data set [10]: Area under the concentration-time curve from time zero to infinity in oral (5 mg/kg) fed dogs. In kind it is ADME, organism-based, Canis lupus familiaris. The settings on record: dog, in vivo. The gist of the method: as §1
Data set [11] in a line: Maximum observed concentration in oral (5 mg/kg) fed dogs. In kind it is ADME, organism-based, Canis lupus familiaris. The arrangement: dose 5 mg/kg, route oral. The following applies: dog, in vivo. The gist of the method: as §1
A short description of data set [12]: Mean of apparent terminal phase elimination half-life after intravenous administration of 2.5 mg/kg in dogs. In kind it is ADME, organism-based, Canis lupus familiaris. The arrangement: dose 2.5 mg/kg, route intravenous. The following applies: dog, in vivo. In a few lines: as §2
For a further data set, the target named is T1, Endothelin-1 receptor (Homo sapiens, UniProt P25101).
T1 sequence (P25101 whole entry): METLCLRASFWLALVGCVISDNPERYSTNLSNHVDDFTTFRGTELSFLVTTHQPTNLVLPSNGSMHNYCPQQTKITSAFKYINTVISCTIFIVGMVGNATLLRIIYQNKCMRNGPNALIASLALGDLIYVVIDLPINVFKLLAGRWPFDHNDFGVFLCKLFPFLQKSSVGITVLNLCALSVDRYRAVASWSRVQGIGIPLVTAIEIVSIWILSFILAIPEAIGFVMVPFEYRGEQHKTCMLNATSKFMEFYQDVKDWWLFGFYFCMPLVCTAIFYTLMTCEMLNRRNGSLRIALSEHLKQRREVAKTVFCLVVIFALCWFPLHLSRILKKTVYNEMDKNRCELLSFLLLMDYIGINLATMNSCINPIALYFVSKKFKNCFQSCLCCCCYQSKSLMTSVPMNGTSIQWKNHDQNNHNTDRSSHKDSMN
Kind of data set: Binding affinity against human cloned endothelin A receptor expressed in LTK-cells. In kind it is cell-based. In a few lines:
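Radioligand binding to cloned human ETA (Ltk⁻ cells) and ETB (CHO-K1 cells) receptors. Selectivity expressed as ETB IC50/ETA IC50.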

In data set [13] the target is T2, Endothelin receptor type B (Homo sapiens, UniProt P24530).
T2 sequence (P24530 whole entry): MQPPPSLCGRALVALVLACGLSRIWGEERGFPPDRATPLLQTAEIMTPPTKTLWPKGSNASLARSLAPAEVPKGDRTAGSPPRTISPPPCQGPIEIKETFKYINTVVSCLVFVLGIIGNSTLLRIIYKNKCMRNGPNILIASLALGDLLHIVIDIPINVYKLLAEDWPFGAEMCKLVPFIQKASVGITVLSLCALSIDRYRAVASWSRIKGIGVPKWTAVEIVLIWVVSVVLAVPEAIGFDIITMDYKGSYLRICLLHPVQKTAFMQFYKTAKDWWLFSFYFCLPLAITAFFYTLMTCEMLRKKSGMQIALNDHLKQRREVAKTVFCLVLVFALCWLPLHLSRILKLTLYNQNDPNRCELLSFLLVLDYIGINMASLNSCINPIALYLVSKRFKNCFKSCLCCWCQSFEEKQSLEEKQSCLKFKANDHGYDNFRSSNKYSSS
The experiment in a line: Binding affinity against human cloned Endothelin B receptor expressed in CHO-K1 cells. It counts as cell-based. In a few lines:
(§3)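 Radioligand binding to cloned human ETA (Ltk⁻ cells) and ETB (CHO-K1 cells) receptors. […] Selectivity expressed as ETB IC50/ETA IC50.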

The target of data set [14] is Endothelin receptor, ET-A/ET-B (Homo sapiens) (UniProt P24530+P25101). The experiment in a line: Selectivity of compound on ET B with respect to ET A receptor. It counts as protein assay. The gist of the method: as §3
The target of data set [15] is T2, Endothelin receptor type B. The experiment in a line: Inhibition of Endothelin B receptor mediated (ET-3) release of arachidonic acid from human cloned receptors / CHO-K1 cells; In active. It counts as cell-based. The gist of the method: (§4)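 Arachidonic acid release assay. ETA: rabbit renal artery vascular smooth muscle cells stimulated with ET-1. ETB: recombinant human receptors in CHO-K1 cells stimulated with ET-3.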

In data set [16] the target is T2, Endothelin receptor type B. Kind of data set: Inhibition of Endothelin B receptor mediated (ET-3) release of arachidonic acid from human cloned receptors expressed in CHO-K1 cells. In kind it is cell-based. The gist of the method:
as §4

For a further data set, the system named is Rattus norvegicus. Kind of data set: In vivo effect at 10 mg/kg on MABP in anesthetized ganglionic-blocked rats versus ET-1 (0.3 nmol/kg, iv) baseline. In kind it is functional. The gist of the method:
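Rats dosed orally by gavage at 10 mg/kg. Ganglionic blockade with mecamylamine given 15 min later (baseline MABP 80–90 mmHg). ET-1 challenge (0.3 nmol/kg iv) 15 min after that. Reduction of the peak pressor response, about 5 min post ET-1, scored against vehicle-treated controls.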

Turning to `COc1ccc(C2(O)OC(=O)C(c3ccc4c(c3)OCO4)=C2Cc2cc(OC)c(OC)c(OC)c2)cc1` (centres undefined) [PD-156707], the Tmax in data set [1] turned out to be 0.69 h; in data set [9] it was 2.5 h. For the same compound, the half-life in data set [2] was 1.9 h; in [7] it was 1.2 h; in data set [12] it was 0.62 h. Besides, the bioavailability in data set [3] was 67%; in data set [4] it was 20%. Besides, the Cmax came to 1520 ng/mL in data set [5] and 480 ng/mL in data set [11]. The area under the curve AUC(0-inf) stood at 2000 ng·h/mL in data set [6], 1500 ng·h/mL in data set [8] and 590 ng·h/mL in data set [10].
As for `COc1ccc(C2(O)OC(=O)C(c3cc(OC)c4c(c3)OCO4)=C2Cc2cc(OC)c(OC)c(OC)c2)cc1` (centres undefined), the pIC50 on Endothelin-1 receptor was 9.30; in data set [13] it was 6.59. In addition, the Selectivity in data set [14] was determined as 520.
For the compound `O=C1OC(O)(c2ccc(Cl)cc2)C(Cc2ccccc2)=C1c1ccc2c(c1)OCO2` (centres undefined), in [15], the IC50 entry was “Not Active”. Also, the negative logarithm of the IC50 (pIC50) in [13] was 4.57.
As for `COc1ccc(C(=O)/C(Cc2cc(OC)c(OC)c(OC)c2)=C(\C(=O)[O-])c2ccc3c(c2)OCO3)cc1C.[Na+]`, the pIC50 in [16] was 5.72. In addition, the Pressor response in the data set with Rattus norvegicus was 53%.
The compound `COc1ccc(C(=O)/C(Cc2ccccc2)=C(\C(=O)[O-])c2ccc3c(c2)OCO3)cc1.C[N+](C)(C)CCO` had a negative-log IC50 (pIC50) in data set [16] of 4.66. Besides, in the data set with Rattus norvegicus, the Pressure response came to 80%.
In turn, `COc1ccc(C(=O)/C(Cc2ccc(NC(C)=O)cc2)=C(\C(=O)O)c2ccc3c(c2)OCO3)cc1` showed a pIC50 in [16] of 5.09.
`COc1ccc(C(=O)/C(Cc2ccccc2)=C(\C(=O)[O-])c2cc(OC)c3c(c2)OCO3)cc1.[Na+]` showed a negative-log IC50 (pIC50) in [16] of 4.80. In addition, the Pressor response with Rattus norvegicus stood at 76%.
`COc1ccc(C(=O)/C(Cc2cc(OC)c(OC)c(OC)c2)=C(\C(=O)O)c2cc(OC)c3c(c2)OCO3)cc1C` had a pIC50 in data set [16] of 7.17.
Regarding `CCOc1cc(CC2=C(c3ccc4c(c3)OCO4)C(=O)OC2(O)c2ccc(OC)cc2)cc(OCC)c1OCC` (centres undefined), the pIC50 at Endothelin-1 receptor is 9.92; in [13], 6.35. In addition, in data set [14], the Selectivity came to 3700.
Taken in the same sequence, the figures for `COc1ccc(C2(O)OC(=O)C(c3ccc4c(c3)OCO4)=C2Cc2cc(OC)c(OC)c(OC)c2)cc1C` (centres undefined) were 9.30, 6.62 and 480.
As for `CCc1ccc(C2(O)OC(=O)C(c3ccc4c(c3)OCO4)=C2Cc2ccccc2)cc1` (centres undefined), the negative-log IC50 (pIC50) on Endothelin-1 receptor was 6.20; in [13], under 5.60.
Taken in the same sequence, the figures for `O=C1OC(O)(c2ccc(C(=O)O)cc2)C(Cc2ccccc2)=C1c1ccc2c(c1)OCO2` (centres undefined) were under 4.60 and under 5.60.
Regarding `COc1ccc(C2(O)OC(=O)C(c3cc(OC)ccc3OC)=C2Cc2ccccc2)cc1` (centres undefined), the pIC50 was 6.62 at Endothelin-1 receptor and under 5.60 in data set [13].
On the same counts, the results for `COc1ccc(C2(O)OC(=O)C(c3ccc4c(c3)OCO4)=C2Cc2ccccc2)cc1OC` (centres undefined) are 7.96 and 4.74.
